ChEMBL document CHEMBL1125383, “Benzazepinone calcium channel blockers. 4. Structure-activity overview and intracellular binding site” (J Med Chem, 1992)

Assays:
[1] = Concentration required to cause 50% relaxation of maximal contraction in circumferential rabbit aorta strips in response to KCl (100 mM); assay type: functional, tissue-based, Oryctolagus cuniculus; conditions: Oryctolagus cuniculus, Aorta
[2] = molecular target: T1, Voltage-gated L-type calcium channel (Rattus norvegicus, UniProt P22002+Q02485+P27732); test: Percentage decrease in blood pressure at a dose of 135 uM/kg for 0-6 h in spontaneously hypertensive rats.; assay type: functional, tissue-based
In short: (§1)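 Spontaneously hypertensive rats, n = 5, given 135 µmol/kg orally; systolic pressure recorded directly; maximum percent fall from predrug control noted within 0-6, 6-12 and 12-18 h windows after dosing; mean of five rats.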

[3] = molecular target: T1, Voltage-gated L-type calcium channel; test: Percentage decrease in blood pressure at a dose of 135 uM/kg for 12-18 hr in spontaneously hypertensive rats.; assay type: functional, tissue-based; in short: as §1
[4] = molecular target: T1, Voltage-gated L-type calcium channel; test: Percentage decrease in blood pressure at a dose of 135 uM/kg for 6-12 hr in spontaneously hypertensive rats.; assay type: functional, tissue-based; in short: as §1
[5] = Partition coefficient (logP); assay type: physicochemical; conditions: octanol/water
[6] = molecular target: T1, Voltage-gated L-type calcium channel; test: Percentage decrease in blood pressure at a dose of 270 umol/kg for 12-18 h in spontaneously hypertensive rats.; assay type: functional, tissue-based
In short: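 Spontaneously hypertensive rats, n = 5, dosed orally at 270 µmol/kg; systolic pressure recorded directly; maximum percent fall from predrug control within the 12-18 h window after dosing; mean of five rats.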

[7] = molecular target: T1, Voltage-gated L-type calcium channel; test: Percentage decrease in blood pressure at a dose of 135 uM/kg for 0-6 hr in spontaneously hypertensive rats.; assay type: functional, tissue-based; in short: as §1

SMILES | IC50 [1] | Decrease in blood pressure [2] | Decrease in blood pressure [3] | Decrease in blood pressure [4] | logP [5] | Decrease in blood pressure [6] | Decrease in blood pressure [7]
COc1ccc([C@@H]2Cc3cc(SC(C)(C)C)ccc3N(CCN(C)C)C(=O)[C@@H]2OC(C)=O)cc1 | 9000 nM | 10% | 14% | 11% | 3.6 |  | 
CNC(=O)Oc1ccc2c(c1)C[C@@H](c1ccc(OC)cc1)[C@@H](OC(C)=O)C(=O)N2CCN(C)C | 310 nM | 7% | 12% | 10% | 0.31 |  | 
COc1ccc([C@@H]2Cc3c(C(=O)OCc4ccccc4)cccc3N(CCN(C)C)C(=O)[C@@H]2OC(C)=O)cc1 | 3500 nM | 4% | 8% | 8% | 3.3 |  | 
COc1ccc([C@@H]2Cc3cc(OCc4ccccc4)ccc3N(CCN(C)C)C(=O)[C@@H]2OC(C)=O)cc1 | 730 nM | 8% | 11% | 10% | 3.4 |  | 
COc1ccc([C@@H]2Cc3c(C#N)cccc3N(CCN(C)C)C(=O)[C@@H]2OC(C)=O)cc1 | 120 nM | 9% | 9% | 7% | 1.3 |  | 
COc1ccc([C@H]2CC(=O)N(CCN(C)C)c3cccc(C(F)(F)F)c3C2)cc1 | 1100 nM | 2% | 3% | 3% | 3.1 |  | 
COc1ccc([C@@H]2Cc3c(ccc(Br)c3OC)N(CCN(C)C)C(=O)[C@@H]2OC(C)=O)cc1 | 580 nM | 18% | 11% | 12% | 2.4 |  | 
COc1ccc([C@@H]2Cc3cc(C(F)(F)F)ccc3N(CCN(C)C)C(=O)[C@@H]2OC(C)=O)cc1 | 1900 nM | 19% | 18% | 19% | 2.8 |  | 
COc1ccc([C@@H]2Cc3c(C(=O)O)cccc3N(CCN(C)C)C(=O)[C@@H]2OC(C)=O)cc1 | > 30000 nM | 8% | 10% | 9% | -4.1 |  | 
COc1ccc([C@@H]2Cc3cc(C(F)(F)F)ccc3N(CCN(C)C)C(=O)[C@@H]2SC(C)=O)cc1 | 68 nM | 13% | 23% | 18% | 3.4 |  | 
COc1ccc([C@@H]2Cc3c(OC)cccc3N(CCN(C)C)C(=O)[C@@H]2C)cc1 | 420 nM | 7% | 8% | 10% | 2.6 |  | 
COc1ccc([C@@H]2Cc3cc(OC(=O)C(C)(C)C)ccc3N(CCN(C)C)C(=O)[C@@H]2OC(C)=O)cc1 | 5200 nM | 13% | 16% | 14% | 2.9 |  | 
CCC[C@H]1C(=O)N(CCN(C)C)c2cccc(C(F)(F)F)c2C[C@H]1c1ccc(OC)cc1 | 950 nM | 14% | 24% | 19% | 4.9 |  | 
COc1ccc([C@@H]2Cc3cc(C(F)(F)F)ccc3N(CCN(C)C)C(=O)[C@@H]2NC(C)=O)cc1 | 9200 nM | 12% | 10% | 12% | 1.6 |  | 
COc1ccc([C@@H]2Cc3cc(Cl)ccc3N(CCN(C)C)C(=O)[C@@H]2OC(C)=O)cc1 |  | 13% |  | 14% | 2.2 | 18% | 
COc1ccc([C@@H]2Cc3cc(SC)ccc3N(CCN(C)C)C(=O)[C@@H]2OC(C)=O)cc1 | 600 nM | 19% | 21% | 20% | 2 |  | 

SMILES | IC50 [1] | Decrease in blood pressure [2] | Decrease in blood pressure [3] | Decrease in blood pressure [4] | logP [5] | Decrease in blood pressure [6] | Decrease in blood pressure [7]
COc1ccc([C@@H]2Cc3ccccc3N(CCN(C)C)C(=O)[C@@H]2OC(C)=O)cc1 |  | 8% | 13% | 8% | 1.2 |  | 
CC[C@H]1C(=O)N(CCN(C)C)c2cccc(C(F)(F)F)c2C[C@H]1c1ccc(OC)cc1 | 12 nM | 21% | 15% | 19% | 4.3 |  | 
C=CC[C@H]1C(=O)N(CCN(C)C)c2ccccc2C[C@H]1c1ccc(OC)cc1 |  | 25% | 18% | 23% | 3.3 |  | 
CCOC(=O)c1cccc2c1C[C@@H](c1ccc(OC)cc1)[C@@H](OC(C)=O)C(=O)N2CCN(C)C |  | 4% | 5% | 6% | 2.2 |  | 
COc1ccc([C@@H]2Cc3c(ccc(Br)c3OC)N(CCN(C)C)C(=O)[C@@H]2C)cc1 | 85 nM | 9% | 14% | 12% | 3.4 |  | 
COc1ccc([C@@H]2Cc3cc(Sc4ccccc4)ccc3N(CCN(C)C)C(=O)[C@@H]2OC(C)=O)cc1 | 690 nM | 15% | 19% | 17% | 3.8 |  | 
COc1ccc([C@@H]2Cc3c(OC)cccc3N(CCN(C)C)C(=O)[C@@H]2OC(C)=O)cc1 |  | 0% | 1% | 0% | 1.9 |  | 
COc1ccc([C@@H]2Cc3c(C(N)=O)cccc3N(CCN(C)C)C(=O)[C@@H]2OC(C)=O)cc1 | > 30000 nM | 13% | 12% | 12% | -1 |  | 
COc1ccc([C@@H]2Cc3cc(Oc4ccccc4)ccc3N(CCN(C)C)C(=O)[C@@H]2OC(C)=O)cc1 | 440 nM | 16% | 16% | 12% | 3.1 |  | 
COc1ccc([C@@H]2Cc3c(cccc3C(F)(F)F)N(CCN(C)C(C)=O)C(=O)[C@@H]2OC(C)=O)cc1 | 4500 nM |  | 5% | 1% |  |  | 2%
C=CC[C@H]1C(=O)N(CCN(C)C)c2cccc(C(F)(F)F)c2C[C@H]1c1ccc(OC)cc1 | 100 nM | 24% | 29% |  | 4.6 |  | 
COc1ccc([C@@H]2Cc3ccccc3N(CCN(C)C)C(=O)[C@@H]2C)cc1 | 1100 nM | 6% | 8% | 4% | 2.5 |  | 
COc1ccc([C@@H]2Cc3cc(OC(F)F)ccc3N(CCN(C)C)C(=O)[C@@H]2OC(C)=O)cc1 | 960 nM | 12% | 16% | 13% | 1.8 |  | 
COc1ccc([C@@H]2Cc3c(C)cccc3N(CCN(C)C)C(=O)[C@@H]2OC(C)=O)cc1 | 2500 nM | 6% | 12% | 10% | 1.7 |  | 
COc1ccc([C@@H]2Cc3c(cccc3C(F)(F)F)N(CCN(C)C)C(=O)[C@@H]2Cc2ccccc2)cc1 | 790 nM | 14% | 6% | 8% | 5.2 |  | 
COc1ccc([C@@H]2Cc3c(cccc3[N+](=O)[O-])N(CCN(C)C)C(=O)[C@@H]2OC(C)=O)cc1 | 370 nM | 16% | 14% | 12% | 1.7 |  | 
